This is a sample that favours compounds with a hit; in the whole collection about 2.3% have one here.
LMPTP block: LMPTP phosphatase inhibitors, primary screen, biochemical, fluorescence intensity, uHTS; Low molecular weight phosphotyrosine protein phosphatase (Homo sapiens), P24666; recombinant LMPTP-A, OMFP fluorogenic substrate; inhibition, % at 20 µM; hit rate 0.22% among 360,000;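 active means compounds that cut the enzyme signal by at least half of the control window in the single-dose screen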;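 further: plate controls were DMSO wells with enzyme plus substrate for no effect and substrate without enzyme for full effect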
Target sequence (P24666 whole entry, looked up): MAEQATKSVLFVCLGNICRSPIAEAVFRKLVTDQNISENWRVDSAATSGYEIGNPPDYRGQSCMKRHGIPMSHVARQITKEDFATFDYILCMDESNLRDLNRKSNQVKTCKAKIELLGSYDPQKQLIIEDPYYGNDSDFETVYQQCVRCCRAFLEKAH
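Material: LMPTP-A; amount: 0.625 nM enzyme; doses: single 20 µM dose; times: reaction 50 min, room temperature, dark; technique: fluorescence intensity of OMFP turnover product; benchmarks: no-enzyme and uninhibited controls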
Scp1 inh: Scp-1 phosphatase inhibitors, primary screen, biochemical, colorimetric, uHTS | Recombinant Scp1, phosphopeptide, malachite green phosphate absorbance | inhibition, % at 20 µM | AID 493091, 2011 | hit rate 0.88% among 340,000 | Carboxy-terminal domain RNA polymerase II polypeptide A small phosphatase 1 (Homo …;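 active means inhibition above about 50% at 20 µM, limit read from the data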;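 further: plate controls were DMSO wells with enzyme for no effect and wells lacking enzyme for full effect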
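Test system: SCP-1 phosphatase catalytic domain, residues 76-261 | Compound dosing: One concentration, 20 µM, with 1.0% DMSO | Schedule: 45 min room-temperature reaction, 5 min colour, 30 min stabiliser | Detection: Absorbance at 630 nm | Read-out basis: % inhibition of SCP-1 phosphate liberation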
Rpn11 inh: Rpn11 (PSMD14) deubiquitinase inhibitors, primary screen, biochemical, fluorescence polarization, uHTS; human 26S proteasome, Ub4-pepOG fluorescence polarization; 20S core pre-blocked with epoxomicin; inhibition, % at 20 µM; hit rate 0.59% among 360,000;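 active means inhibition at 20 µM, scaled to each plate's controls, above about 33%, limit read from the data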
Target sequence (O00487 whole entry, looked up): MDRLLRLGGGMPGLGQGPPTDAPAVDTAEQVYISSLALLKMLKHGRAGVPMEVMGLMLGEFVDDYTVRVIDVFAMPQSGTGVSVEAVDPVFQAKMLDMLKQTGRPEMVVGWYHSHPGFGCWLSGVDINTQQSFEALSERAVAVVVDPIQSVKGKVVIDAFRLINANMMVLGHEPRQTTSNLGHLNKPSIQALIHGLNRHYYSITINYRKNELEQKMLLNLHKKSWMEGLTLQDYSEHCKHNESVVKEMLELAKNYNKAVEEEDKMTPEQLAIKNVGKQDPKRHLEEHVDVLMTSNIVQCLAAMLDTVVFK
STEP block: STEP phosphatase inhibitors, primary screen, biochemical, fluorescence intensity, uHTS. hit rate 0.25% among 360,000. inhibition, % at 20 µM. recombinant STEP, OMFP fluorogenic substrate;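 active means inhibition at 20 µM, scaled per plate between control wells, above about 37%, limit read from the data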;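 further: 0% = DMSO with enzyme and substrate and 100% = substrate only without enzyme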
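System: STEP (striatal-enriched tyrosine phosphatase) enzyme, cell-free; medium: Bis-Tris pH 6.0 buffer with DTT, detergent; dosing: 20 µM, 1% DMSO; times: reaction 20 min, ambient temperature; detection: fluorescence, 480/540 nm; read-out basis: normalized % inhibition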
SUMO1-SIM PPI: modulators of SUMO1 protein-protein interactions, primary screen, biochemical, uHTS; Small ubiquitin-related modifier 1 (Homo sapiens), P63165; SUMO1 binding to a labelled peptide, TR-FRET, 1 h; inhibition, % at 20 µM; hit rate 0.33% among 360,000; AID 602429, 2012; in the data active means inhibition above about 37%
DNMT1 block: human DNMT1 methyltransferase inhibitors, primary screen, biochemical, molecular beacon, fluorescence, HinP1I cleavage, uHTS; AID 588458, 2011; hit rate 0.83% among 360,000; inhibition (reported as % activation of signal), % at 10 µM; in the data active means inhibition above about 50%
* = called active by the depositor; i = inactive; nt = no result shown; + = active, no number.

SMILES | LMPTP block | Scp1 inh | Rpn11 inh | STEP block | SUMO1-SIM PPI | DNMT1 block
COc1cc(C2C(C#N)=C(N)Oc3cc(C)oc(=O)c32)cc2c1OCO2 (stereo unspecified) | 1.4 | 3.4 | 10.5 | -1.3 | 46.4* | 18.6
O=C(OCC(=O)N1CCN(C(=O)c2ccco2)CC1)c1cc(-c2ccc(Cl)c(Cl)c2Cl)nc2ccccc12 | 3.4 | -6.7 | 6.8 | 1.8 | 64.3* | -12.8
Cc1ccc(NC(=O)c2cccc(C(F)(F)F)c2)cc1NC(=O)c1[nH]cnc1C(N)=O | -0.8 | -5.2 | -5.0 | 0.2 | -5.2 | 7.3
Cc1ccc(NC(=O)CN2C(=O)S/C(=C\c3ccc(C(=O)O)cc3)C2=O)cc1 | -0.1 | 26.3 | -3.2 | 1.2 | -22.5 | 46.2
CN1CCN(C(=O)c2cnn(-c3ccccc3)c2NC(=O)c2ccccc2Cl)CC1 | 0.4 | -5.5 | -15.9 | 0.9 | 55.2* | -2.2
Cc1ccccc1C(=O)NN1C(=O)CSC1=S | -0.3 | 8.0 | -4.8 | -3.9 | 6.6 | 3.2
C[n+]1cccc(C(=O)[O-])c1 | -1.4 | 1.3 | -2.9 | 2.7 | 5.4 | 2.2
COc1ccccc1NC(=O)c1nn(-c2ccccc2)ccc1=O | 1.5 | 1.7 | -1.9 | 0.3 | -9.3 | -4.7
CC(=O)N1c2ccc(S(=O)(=O)NCCC(=O)Nc3ccc(C)c(Cl)c3)cc2CC1C (stereo unspecified) | -0.1 | -14.1 | 1.6 | -3.4 | 0.1 | -2.7
COc1ccc(-c2cc(C(=O)NCc3cccc(C(F)(F)F)c3)[nH]n2)c(C)c1 | 2.3 | nt | -5.7 | -0.5 | -0.8 | 5.4
O=C(CSc1nc2nn(-c3ccccc3)c(=O)c-2c2n1CCCCC2)c1ccc(O)c(O)c1 | 67.8* | 48.6 | 11.5 | 2.8 | 2.6 | 1.8
O=C(Oc1cccc(/C=N/Nc2nc(Nc3ccccc3)nc(N3CCOCC3)n2)c1)c1ccco1 | 3.0 | 12.2 | 2.7 | 0.8 | -3.4 | -10.9
OCC1(Cc2ccccc2F)CCCN(Cc2c(F)ccc(F)c2F)C1 (stereo unspecified) | -1.1 | -8.1 | -3.3 | -5.1 | 4.1 | -2.9
CN(C)c1ccc(C(=O)C=Cc2ccc([N+](=O)[O-])cc2)cc1 | 54.9* | nt | 26.9 | 11.5 | -13.6 | 34.2
N=c1c(C(=O)NC2CCCC2)cc2c(=O)n3ccccc3nc2n1Cc1ccccc1 | 3.2 | 11.5 | -8.7 | -0.5 | -48.2 | -2.4
O=C(CCS(=O)(=O)c1ccc(F)cc1)Nc1nc(-c2ccncc2)cs1 | 0.3 | -4.5 | -6.7 | 57.0* | -1.5 | 7.6
COc1ccc2noc3c2c1C(=O)c1ccccc1-3 | -22.9 | -5.6 | -221.7 | -386.4 | -30.4 | 186.7*
C[C@H](CO)N1C[C@H](C)[C@@H](CN(C)Cc2ccncc2)Oc2c(NS(=O)(=O)c3ccc(Cl)cc3)cccc2C1=O | -1.8 | 18.3 | -4.8 | -3.5 | 2.7 | -0.2
O=S(=O)(NC1CCCC1)c1ccc(F)cc1F | 0.8 | nt | -1.5 | 0.8 | 6.7 | -3.8
CCCCn1nc(NC(=O)COC)c2cc3ccc(C)cc3nc21 | 2.3 | 51.9* | -0.5 | -6.5 | -5.6 | 12.2
COc1cccc(NC(=O)CN(C)C(=O)c2cc3c(s2)CCC3)c1 | nt | 60.0* | nt | nt | nt | nt
CCC(=O)Nc1nonc1-c1nc2ccccc2n1Cc1ccc(Cl)c(Cl)c1 | nt | 56.3* | nt | nt | nt | nt
Cc1ccc([N+](=O)[O-])cc1N=Nc1c(-c2ccc([N+](=O)[O-])cc2)[nH]n(C(N)=S)c1=O | 27.3 | 63.0* | -1.7 | 9.4 | 18.1 | 20.7
O=C1CC(SC(=S)C2CCCC2=O)C(=O)N1 (stereo unspecified) | 0.6 | nt | 31.5 | 11.6 | 30.3 | 68.8*
CC1Cc2ccccc2N1C(=O)CSc1nc2c(c(=O)n(C)c(=O)n2C)n1Cc1ccccc1 (stereo unspecified) | 3.3 | -9.5 | 6.0 | 3.0 | -2.4 | -7.0
CC1(C)Cc2nc3sc4c(=O)n(CC(=O)NCc5ccccc5)cnc4c3cc2CO1 | -0.4 | -7.3 | 0.4 | -1.4 | 43.2* | 3.8

Source: PubChem
